ATG4B inhibitor = ATG4B (human) cysteine protease inhibition. Q9Y4P1. ATG4B cleavage of LC3-PLA2, NBD-HPC fluorescence, 1 h. inhibition, % at 8.33 µM. 340,000 tested, 0.51% active; in the data active means inhibition above about 40%
NRP1-CendR mod = alters CendR peptide binding to human NRP-1 | O14786 | FAM-RPARPAR peptide binding to NRP-1, fluorescence polarization | inhibition, % at 25 µM | 360,000 tested, 0.85% active;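 active means inhibition or corrected inhibition above about 18%, plus a signal ratio from 0.5 to 1.5, limit read from the data, passing the limit was not always enough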
Target sequence (O14786 whole entry, looked up): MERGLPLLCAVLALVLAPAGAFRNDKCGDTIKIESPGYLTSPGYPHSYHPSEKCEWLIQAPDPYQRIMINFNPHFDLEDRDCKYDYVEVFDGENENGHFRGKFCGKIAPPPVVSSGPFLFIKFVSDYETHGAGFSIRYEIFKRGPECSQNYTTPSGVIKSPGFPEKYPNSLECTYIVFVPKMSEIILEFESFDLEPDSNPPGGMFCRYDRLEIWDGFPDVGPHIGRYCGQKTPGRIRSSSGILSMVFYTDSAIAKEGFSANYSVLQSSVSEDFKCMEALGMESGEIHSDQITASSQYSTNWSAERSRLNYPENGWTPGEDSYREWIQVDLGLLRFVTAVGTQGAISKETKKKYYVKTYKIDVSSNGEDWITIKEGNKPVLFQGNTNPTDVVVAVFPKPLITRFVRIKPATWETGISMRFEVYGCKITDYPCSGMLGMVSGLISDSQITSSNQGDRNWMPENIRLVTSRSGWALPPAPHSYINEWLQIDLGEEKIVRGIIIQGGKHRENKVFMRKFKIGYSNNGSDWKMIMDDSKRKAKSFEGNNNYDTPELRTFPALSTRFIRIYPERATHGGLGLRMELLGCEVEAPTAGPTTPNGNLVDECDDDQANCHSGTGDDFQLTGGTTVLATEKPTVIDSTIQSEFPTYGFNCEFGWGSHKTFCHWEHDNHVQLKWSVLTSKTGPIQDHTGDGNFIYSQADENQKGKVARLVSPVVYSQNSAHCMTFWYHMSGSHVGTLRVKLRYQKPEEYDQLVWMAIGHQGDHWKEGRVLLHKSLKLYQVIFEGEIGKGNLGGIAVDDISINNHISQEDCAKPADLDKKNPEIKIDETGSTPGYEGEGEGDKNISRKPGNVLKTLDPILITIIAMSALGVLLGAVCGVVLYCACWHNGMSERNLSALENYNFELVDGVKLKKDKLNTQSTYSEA
Myeloid diff 2 = compounds promoting myeloid differentiation; ER-HoxA9 myeloid progenitors, lysozyme-GFP differentiation, flow cytometry; calls only at 10 µM; 360,000 tested, 1% active; AID 624256;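 active means normalized GFP-positive differentiation at or above the plate's own cutoff, the solvent-only control mean plus 3 SD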;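 further: cells exposed to compound for four days before flow analysis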
Arrestin-AP2 inh = human beta-arrestin and AP2 interaction inhibition; FITC-arrestin peptide / GST-AP2 beads, flow cytometry; AP2 beta2 appendage carries R879A mutation; inhibition, % at 10 µM; 340,000 tested, 0.31% active; AID 504490;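 active means inhibition above a set limit, near 3 SD of compounds lacking own fluorescence, cut at about 54% in these data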;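 further: plate controls were DMSO wells for no effect and 5 µM unlabelled arrestin peptide for full effect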
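System: GST-AP2 R879A bound to glutathione beads, E. coli-expressed. Also added: 50 nM FITC-arrestin peptide. Schedule: compound with beads 12 min RT, then probe 1 h RT. Signal: bead flow cytometry, FITC channel. Read-out basis: percent response.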
ABCB6 inh MLPCN = inhibitors of human ABC transporter ABCB6. K562-ABCB6 porphyrin accumulation, flow cytometry, 1 h; hits give low values. fluorescence ratio to DMSO, % at 10 µM. 360,000 tested, 0.19% active. AID 602162;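 active means fluorescence ratio to DMSO below 75%, the collection mean minus 3 SD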;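 further: signal is porphyrin accumulated inside mitochondria; 100% equals median channel fluorescence of DMSO control wells; lower ratio means ABCB6 inhibition with less porphyrin fluorescence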
Granule exo inh = lytic granule exocytosis inhibition; inhibition, % at 10 µM; 360,000 tested, 0.66% active; TALL-104 LAMP-1 surface exposure, flow cytometry; cells stimulated with thapsigargin and PMA;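 active means inhibition above about 55%, limit read from the data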
The depositor's hits bear a star. Shown are actives, neighbours in structure and some others; about 3.3% of the full set was active somewhere.

How did COC(=O)Cn1c2ccc(F)cc2c2nc(C)sc21 do in these assays?
ATG4B inhibitor: 1.1; NRP1-CendR mod: -2.2; Myeloid diff 2: inactive; Arrestin-AP2 inh: 6.1; ABCB6 inh MLPCN: 95.0; Granule exo inh: -1.3

How did Cc1ccc2c(C)c(C(=O)Nc3c(C)n(C)n(-c4ccccc4)c3=O)oc2c1 do in these assays?
ATG4B inhibitor: 14.4; NRP1-CendR mod: 10.4; Myeloid diff 2: inactive; Arrestin-AP2 inh: 7.2; ABCB6 inh MLPCN: 96.0; Granule exo inh: -1.9

How did Cc1nnc(N/N=C/c2ccc(Br)cc2)n1N do in these assays?
ATG4B inhibitor: -12.8; NRP1-CendR mod: -4.1; Myeloid diff 2: inactive; Arrestin-AP2 inh: -7.8; ABCB6 inh MLPCN: 100.0; Granule exo inh: 78.2*

How did COC(=O)C[C@H]1C[C@@H]2c3cc(NS(=O)(=O)c4ccc(OC)cc4)ccc3O[C@@H]2[C@H](CO)O1 do in these assays?
NRP1-CendR mod: 3.5; Myeloid diff 2: inactive; ABCB6 inh MLPCN: 93.0; Granule exo inh: -0.4

What do the screens show for `CCOc1cc(C(c2c(O)nc(SC)[nH]c2=O)c2c(O)nc(SC)[nH]c2=O)ccc1O`?
ATG4B inhibitor: 3.5; NRP1-CendR mod: 30.5*; Myeloid diff 2: inactive; Arrestin-AP2 inh: -0.7; ABCB6 inh MLPCN: 98.0; Granule exo inh: -3.8

How did CC1CCN(S(=O)(=O)CCNC(=O)c2ccccc2)CC1 do in these assays?
ATG4B inhibitor: -0.6; NRP1-CendR mod: 8.0; Arrestin-AP2 inh: 30.9; ABCB6 inh MLPCN: 99.0; Granule exo inh: 18.0

Results for CCCCNC(=O)[C@H]1C[C@H]1[C@@H](O)[C@H](CO)NC(=O)[C@H](CC(C)C)NC(=O)OC(C)(C)C ?
ATG4B inhibitor: 2.0; NRP1-CendR mod: 33.8*; Myeloid diff 2: inactive; Arrestin-AP2 inh: -5.9; ABCB6 inh MLPCN: 99.0; Granule exo inh: -2.6

How did COc1cc2c(cc1OC)C(=Cc1ccc(N(C)C)cc1)C=C2 do in these assays?
ATG4B inhibitor: -3.5; NRP1-CendR mod: -7.2; Myeloid diff 2: inactive; Arrestin-AP2 inh: -5.1; ABCB6 inh MLPCN: 99.0; Granule exo inh: -12.6

How did COc1ccc(C2=CC(c3ccc(F)cc3)n3nnnc3N2)cc1 (centres undefined) do in these assays?
ATG4B inhibitor: -2.0; NRP1-CendR mod: 35.4*; Myeloid diff 2: inactive; Arrestin-AP2 inh: 31.5; ABCB6 inh MLPCN: 101.0; Granule exo inh: 1.3

Results for O=[N+]([O-])c1cccn2cc(-c3ccc(Br)cc3)nc12 ?
ATG4B inhibitor: 3.2; NRP1-CendR mod: -5.3; Myeloid diff 2: active; Arrestin-AP2 inh: 28.4; ABCB6 inh MLPCN: 95.0; Granule exo inh: 0.1

How did CCOC(=O)c1c(/N=C/c2cccc([N+](=O)[O-])c2O)sc(C)c1C do in these assays?
ATG4B inhibitor: 19.1; NRP1-CendR mod: 21.8; Myeloid diff 2: inactive; Arrestin-AP2 inh: 2.5; ABCB6 inh MLPCN: 98.0; Granule exo inh: 3.8

What do the screens show for `O=C(O)CC(C(=O)O)N1C(=O)/C(=C/c2ccc(-c3nc4ccccc4s3)o2)SC1=S` (centres undefined)?
ATG4B inhibitor: 67.5*; NRP1-CendR mod: -104.3; Myeloid diff 2: inactive; Arrestin-AP2 inh: 10.4; ABCB6 inh MLPCN: 111.0; Granule exo inh: 2.8

Results for C/C(=N/Nc1nc(-c2ccccc2F)nc2ccccc12)c1ccccc1O ?
ATG4B inhibitor: 6.9; NRP1-CendR mod: 4.1; Myeloid diff 2: active; Arrestin-AP2 inh: 5.2; ABCB6 inh MLPCN: 106.0; Granule exo inh: -2.2

How did Cc1ncc(CO)n1Cc1ccc(Cl)cc1 do in these assays?
NRP1-CendR mod: 3.7; Myeloid diff 2: inactive; ABCB6 inh MLPCN: 91.0; Granule exo inh: -2.5

How did Cc1cccc(C)c1NC(=O)C1(C)CSCC(=O)N1CC(F)(F)F (centres undefined) do in these assays?
NRP1-CendR mod: -8.9; Myeloid diff 2: inactive; Granule exo inh: -6.8

How did Cc1ccc(-n2nc3c(N4CCC(C(=O)NCCc5ccccc5C)CC4)nnc(C)c3c2C)cc1 do in these assays?
ATG4B inhibitor: 12.1; NRP1-CendR mod: -25.1; Myeloid diff 2: inconclusive; Arrestin-AP2 inh: 28.4; ABCB6 inh MLPCN: 104.0; Granule exo inh: 34.8
